Consider one compound from publication PMC11455733 (Drugs in R&D, 2024).

Data set [1] is described as follows: Solubility in water or saline. The data set is classed as physicochemical.
Data set [2] can be described thus: 10-day daily IP administration, serum chemistry. The class given is in vivo, C57BL/6 mice. As to conditions: 20.0 mg/kg IP daily for 10 days, day 11, vs vehicle. The essentials: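 Serum was prepared from postmortem blood on day 11 and analysed on a chemistry analyser per the manufacturer's instructions. Mice were C57BL/6 of both sexes (7–12 weeks; n = 8 per group), dosed IP daily for 10 days with vehicle (DMSO/0.5% Methocel in 0.9% NaCl, 10%/90% vol/vol) or test compound. Analysis was ANOVA, then unpaired t test.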

The test system of data set [3] is Col1a1 and Fn mRNA in total lung RNA. Put plainly: 10-day daily IP administration, lung extracellular matrix mRNA by qPCR. The class given is in vivo, C57BL/6 mice. To be noted: 20.0 mg/kg IP daily for 10 days, day 11, vs vehicle. The essentials: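 Lung tissue was taken on day 11, after 10 days of daily IP vehicle (DMSO/0.5% Methocel-saline) or test compound in male and female C57BL/6 mice (n = 8 per group). Tissue was lysed and RNA purified with genomic DNA removal. cDNA was made with oligo(dT) plus random hexamers, then SYBR green real-time PCR was run. Col1a1 and Fn were expressed as ratios to B2M.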
A general note: Real-time PCR tracks product formation cycle by cycle.

Data set [4] has as its system IL-1β, IL-6, and TNFα in total lung homogenates. Put plainly: 10-day daily IP administration, lung cytokines by ELISA. The data set is classed as in vivo, C57BL/6 mice. As to conditions: 20.0 mg/kg IP daily for 10 days, day 11, vs vehicle. The essentials: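 On day 11, IL-1β, IL-6 and TNFα were measured by mouse ELISA kits in total lung homogenates. Mice were C57BL/6 of both sexes (7–12 weeks; n = 8 per group), given daily IP vehicle (DMSO/0.5% Methocel in 0.9% NaCl, 10%/90% vol/vol) or test compound for 10 days. Analysis was ANOVA followed by unpaired t test.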
(In general: ELISA stands for enzyme-linked immunosorbent assay.)

Data set [5] can be described thus: 10-day daily IP administration, complete blood count. To be noted: 20.0 mg/kg IP daily for 10 days, day 11, vs vehicle. The data set is classed as in vivo, C57BL/6 mice. Summed up: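 Blood was collected postmortem on day 11 and run on a veterinary haematology analyser for complete blood count. Mice were male and female C57BL/6 (7–12 weeks; n = 8 per group), dosed IP daily for 10 days with vehicle (DMSO/0.5% Methocel in saline, 10%/90% vol/vol) or test compound. Analysis was ANOVA, then unpaired Student t test.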

Data set [6] relates to EphB2. As to conditions: cited from earlier work.
Data set [7] in a line: 10-day daily IP administration, body weight. The class given is in vivo, C57BL/6 mice. Summed up: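 Body weights were recorded daily and again on day 11, before euthanasia. Mice were C57BL/6 of both sexes (7–12 weeks; n = 8 per group, equal males and females), with sex data combined. Dosing was IP once daily for 10 days with vehicle (DMSO diluted 10%/90% vol/vol in 0.5% Methocel/0.9% NaCl) or test compound. Groups were compared by ANOVA followed by unpaired t test.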

The test system of data set [8] is lung, liver, and kidney. Put plainly: 10-day daily IP administration, H&E histology scoring. As to conditions: 20.0 mg/kg IP daily for 10 days, all parameters. The data set is classed as in vivo, C57BL/6 mice. The essentials: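 Male and female C57BL/6 mice (7–12 weeks; n = 8 per group, equal sexes) got IP vehicle (DMSO then 0.5% Methocel in 0.9% NaCl, 10%/90% vol/vol) or test compound daily from day 0 for 10 days. On day 11, organs were fixed in 10% neutral formalin and paraffin-embedded. 5 μm H&E sections were graded blindly by a pathologist over the whole section area.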

Where [9] appears, read: within normal published parameters.

In the case of `CCN1CCN(Cc2ccc(NC(=O)c3ccc(C)c(NC(=O)c4cncc(-c5cccs5)c4)c3)cc2C(F)(F)F)CC1` [ALW-II-41-27], in data set [1], the “solubility in water or saline” value is “lack of solubility”. For the same compound, the “serum chemistry parameters other than creatinine” value in data set [2] is listed as “no significant changes”. Also, in data set [3], the “Col1a1 mRNA expression (ratio to B2M) in lung” value is “no significant differences” and the “Fn mRNA expression (ratio to B2M) in lung” value is “no significant differences”. For the same compound, in data set [4], the “IL-1β in whole-lung lysates” value is “No significant alterations”, the “IL-6 in whole-lung lysates” value is on record as “No significant alterations” and the “TNF-α in whole-lung lysates” value is given as “No significant alterations”. In data set [5], the “CBC parameters other than NEU and RBC” value is given as “no significant differences”. In data set [5] (setting [9]), the “neutrophil (NEU) count” value is listed as “significantly higher” and the “red blood cell (RBC) count” value is on record as “significantly higher”. The “inhibition of the Ephrin receptor EphB2” value in data set [6] is reported as “shown to inhibit”. The “daily and ending weight loss” value in data set [7] (20.0 mg/kg IP daily for 10 days, vs vehicle) is given as “no significant changes”. In data set [7] (20.0 mg/kg IP once a day in mice), the tolerability entry was “well tolerated”. For the same compound, the “histology score (0 normal to 4+), lung, liver, and kidney” value in data set [8] is 0.
